Assay results as given in ChEMBL document CHEMBL4138262, “Antineoplastic Agents. 606. The Betulastatins” (2018).
In brackets after ≈: the same amount, converted by molar mass.

Columns and labels:
Type in all cases: functional
MCF7 = test: Growth inhibition of human MCF7 cells after 48 hrs by SRB assay; conditions: MCF7, 48 h
How it was run: (§1)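 Cells in RPMI1640 with 5% fetal bovine serum were seeded in 96-well plates and incubated 24 h before serial dilutions of compound were added. After 48 h, plates were TCA-fixed, stained with sulforhodamine B and read on a microplate reader. Five serial dilutions were tested, with optical density in duplicate per end point. GI50 was calculated from optical density as the concentration halving net protein increase.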

DU-145 = test: Growth inhibition of human DU145 cells after 48 hrs by SRB assay; conditions: DU-145, 48 h; how it was run: as §1
NCI-H460 = test: Growth inhibition of human NCI-H460 cells after 48 hrs by SRB assay; conditions: NCI-H460, 48 h; how it was run: as §1
KM-20L2 = test: Growth inhibition of human KM20L2 cells after 48 hrs by SRB assay; conditions: KM-20L2, 48 h; how it was run: as §1
SF-268 = test: Growth inhibition of human SF268 cells after 48 hrs by SRB assay; conditions: SF-268, 48 h; how it was run: as §1
BXPC-3 = test: Growth inhibition of human BxPC3 cells after 48 hrs by SRB assay; conditions: BXPC-3, 48 h; how it was run: as §1

Row | Structure (SMILES) | GI50 (MCF7) [µg/mL] | GI50 (DU-145) [µg/mL] | GI50 (NCI-H460) [µg/mL] | GI50 (KM-20L2) [µg/mL] | GI50 (SF-268) [µg/mL] | GI50 (BXPC-3) [µg/mL]
1 | C=C(C)[C@@H]1CC[C@]2(CN)CC[C@]3(C)[C@H](CC[C@@H]4[C@@]5(C)CC[C@H](OC(C)=O)C(C)(C)[C@@H]5CC[C@]43C)[C@@H]12 | 1.8 (≈ 3.72 µM) | 1.8 (≈ 3.72 µM) | 1.9 (≈ 3.93 µM) | 1.9 (≈ 3.93 µM) | 1.8 (≈ 3.72 µM) | 1.9 (≈ 3.93 µM)
2 | C=C(C)[C@@H]1CC[C@]2(C=O)CC[C@]3(C)[C@H](CC[C@@H]4[C@@]5(C)CC[C@H](OC(C)=O)C(C)(C)[C@@H]5CC[C@]43C)[C@@H]12 | > 10 | > 10 | > 10 | > 10 | > 10 | > 10
3 | C=C(CBr)[C@@H]1CC[C@]2(COC(C)=O)CC[C@]3(C)[C@H](CC[C@@H]4[C@@]5(C)CC[C@H](OC(C)=O)C(C)(C)[C@@H]5CC[C@]43C)[C@@H]12 | > 10 | > 10 | > 10 | > 10 | > 10 | > 10
4 | CC[C@H](C)[C@@H]([C@@H](CC(=O)N1CCC[C@H]1[C@H](OC)[C@@H](C)C(=O)NCCN1C(=O)[C@]23CCC(C)(C)C1[C@@H]2[C@H]1CC[C@@H]2[C@@]4(C)CC[C@H](OC(C)=O)C(C)(C)[C@@H]4CC[C@@]2(C)[C@]1(C)CC3)OC)N(C)C(=O)[C@@H](NC(=O)[C@H](C(C)C)N(C)C)C(C)C | 3.6 (≈ 3.21 µM) | 0.39 (≈ 0.348 µM) | 5.1 (≈ 4.55 µM) | 3.1 (≈ 2.76 µM) | 1.3 (≈ 1.16 µM) | 3.8 (≈ 3.39 µM)
5 | C=C(C)[C@@H]1CC[C@]2(COC(C)=O)CC[C@]3(C)[C@H](CC[C@@H]4[C@@]5(C)CC[C@H](NC(=O)[C@H](C)[C@@H](OC)[C@@H]6CCCN6C(=O)OC(C)(C)C)C(C)(C)[C@@H]5CC[C@]43C)[C@@H]12 | > 10 | > 10 | > 10 | > 10 | > 10 | > 10
6 | C=C(C)[C@@H]1CC[C@]2(CNC(=O)[C@H](C)[C@@H](OC)[C@@H]3CCCN3C(=O)C[C@@H](OC)[C@H]([C@@H](C)CC)N(C)C(=O)[C@@H](NC(=O)[C@H](C(C)C)N(C)C)C(C)C)CC[C@]3(C)[C@H](CC[C@@H]4[C@@]5(C)CC[C@H](OC(C)=O)C(C)(C)[C@@H]5CC[C@]43C)[C@@H]12 | 3.6 (≈ 3.38 µM) | 3.7 (≈ 3.48 µM) | 4.2 (≈ 3.95 µM) | 2.4 (≈ 2.25 µM) | 2.6 (≈ 2.44 µM) | 4.1 (≈ 3.85 µM)
7 | C=C(C)[C@@H]1CC[C@]2(CO)CC[C@]3(C)[C@H](CC[C@@H]4[C@@]5(C)CC[C@H](NC(=O)[C@H](C)[C@@H](OC)[C@@H]6CCCN6C(=O)C[C@@H](OC)[C@H]([C@@H](C)CC)N(C)C(=O)[C@@H](NC(=O)[C@H](C(C)C)N(C)C)C(C)C)C(C)(C)[C@@H]5CC[C@]43C)[C@@H]12 | 0.7 (≈ 0.685 µM) | 0.4 (≈ 0.391 µM) | 2.1 (≈ 2.05 µM) | 0.85 (≈ 0.831 µM) | 0.4 (≈ 0.391 µM) | 2 (≈ 1.96 µM)
8 | C=C(C)[C@@H]1CC[C@]2(CO)CC[C@]3(C)[C@H](CC[C@@H]4[C@@]5(C)CC[C@H](O)C(C)(C)[C@@H]5CC[C@]43C)[C@@H]12 [BETULIN] | > 10 | > 10 | 7.4 (≈ 16.7 µM) | > 10 | > 10 | 9.3 (≈ 21 µM)
9 | C=C(C)[C@@H]1CC[C@]2(COC(C)=O)CC[C@]3(C)[C@H](CC[C@@H]4[C@@]5(C)CC[C@H](NC(=O)[C@H](C)[C@@H](OC)[C@@H]6CCCN6C(=O)C[C@@H](OC)[C@H]([C@@H](C)CC)N(C)C(=O)[C@@H](NC(=O)[C@H](C(C)C)N(C)C)C(C)C)C(C)(C)[C@@H]5CC[C@]43C)[C@@H]12 | 4.1 (≈ 3.85 µM) | 2.5 (≈ 2.35 µM) | > 10 | 7 (≈ 6.58 µM) | 3.8 (≈ 3.57 µM) | 10 (≈ 9.39 µM)
10 | C=C(C)[C@@H]1CC[C@]2(COC(C)=O)CC[C@]3(C)[C@H](CC[C@@H]4[C@@]5(C)CC/C(=N/O)C(C)(C)[C@@H]5CC[C@]43C)[C@@H]12 | 5.9 (≈ 11.9 µM) | > 10 | > 10 | 14.1 (≈ 28.3 µM) | > 10 | 10.4 (≈ 20.9 µM)
11 | C=C(C)[C@@H]1CC[C@]2(COC(C)=O)CC[C@]3(C)[C@H](CC[C@@H]4[C@@]5(C)CC[C@@H](N)C(C)(C)[C@@H]5CC[C@]43C)[C@@H]12 | 2.1 (≈ 4.34 µM) | 1.3 (≈ 2.69 µM) | 6 (≈ 12.4 µM) | 3 (≈ 6.2 µM) | 1.2 (≈ 2.48 µM) | > 10
12 | C=C(C)[C@@H]1CC[C@]2(COC(C)=O)CC[C@]3(C)[C@H](CC[C@@H]4[C@@]5(C)CC[C@H](N)C(C)(C)[C@@H]5CC[C@]43C)[C@@H]12 | 0.2 (≈ 0.413 µM) | 0.13 (≈ 0.269 µM) | 0.21 (≈ 0.434 µM) | 0.35 (≈ 0.723 µM) | 0.21 (≈ 0.434 µM) | 1.1 (≈ 2.27 µM)
13 | C=C(CN=[N+]=[N-])[C@@H]1CC[C@]2(COC(C)=O)CC[C@]3(C)[C@H](CC[C@@H]4[C@@]5(C)CC[C@H](OC(C)=O)C(C)(C)[C@@H]5CC[C@]43C)[C@@H]12 | > 10 | > 10 | > 10 | > 10 | > 10 | > 10
14 | C=C(CNC(=O)[C@H](C)[C@@H](OC)[C@@H]1CCCN1C(=O)OC(C)(C)C)[C@@H]1CC[C@]2(COC(C)=O)CC[C@]3(C)[C@H](CC[C@@H]4[C@@]5(C)CC[C@H](OC(C)=O)C(C)(C)[C@@H]5CC[C@]43C)[C@@H]12 | > 10 | > 10 | > 10 | 7 (≈ 8.63 µM) | 5.9 (≈ 7.27 µM) | > 10
15 | C=C(CNC(=O)[C@H](C)[C@@H](OC)[C@@H]1CCCN1C(=O)C[C@@H](OC)[C@H]([C@@H](C)CC)N(C)C(=O)[C@@H](NC(=O)[C@H](C(C)C)N(C)C)C(C)C)[C@@H]1CC[C@]2(COC(C)=O)CC[C@]3(C)[C@H](CC[C@@H]4[C@@]5(C)CC[C@H](OC(C)=O)C(C)(C)[C@@H]5CC[C@]43C)[C@@H]12 | 6.3 (≈ 5.61 µM) | 3 (≈ 2.67 µM) | > 10 | 4 (≈ 3.56 µM) | 4 (≈ 3.56 µM) | 8 (≈ 7.13 µM)
16 | C=C(CNC(=O)[C@H](C)[C@@H](OC)[C@@H]1CCCN1C(=O)C[C@@H](OC)[C@H]([C@@H](C)CC)N(C)C(=O)[C@@H](NC(=O)[C@H](C(C)C)N(C)C)C(C)C)[C@@H]1CC[C@]2(CO)CC[C@]3(C)[C@H](CC[C@@H]4[C@@]5(C)CC[C@H](O)C(C)(C)[C@@H]5CC[C@]43C)[C@@H]12 | 0.08 (≈ 0.077 µM) | 0.04 (≈ 0.0385 µM) | 0.5 (≈ 0.481 µM) | 0.09 (≈ 0.0867 µM) | 0.04 (≈ 0.0385 µM) | 0.4 (≈ 0.385 µM)
17 | C=C(C)[C@@H]1CC[C@]2(CNC(=O)[C@H](C)[C@@H](OC)[C@@H]3CCCN3C(=O)OC(C)(C)C)CC[C@]3(C)[C@H](CC[C@@H]4[C@@]5(C)CC[C@H](OC(C)=O)C(C)(C)[C@@H]5CC[C@]43C)[C@@H]12 | > 10 | > 10 | > 10 | > 10 | > 10 | > 10
18 | C=C(CN)[C@@H]1CC[C@]2(CO)CC[C@]3(C)[C@H](CC[C@@H]4[C@@]5(C)CC[C@H](O)C(C)(C)[C@@H]5CC[C@]43C)[C@@H]12 | 3.1 (≈ 6.77 µM) | 2.1 (≈ 4.59 µM) | 4 (≈ 8.74 µM) | 2.9 (≈ 6.34 µM) | 4.2 (≈ 9.18 µM) | 3 (≈ 6.55 µM)
19 | C=C(CNC(=O)[C@H](C)[C@@H](OC)[C@@H]1CCCN1C(=O)OC(C)(C)C)[C@@H]1CC[C@]2(CO)CC[C@]3(C)[C@H](CC[C@@H]4[C@@]5(C)CC[C@H](O)C(C)(C)[C@@H]5CC[C@]43C)[C@@H]12 | 9 (≈ 12.4 µM) | > 10 | > 10 | > 10 | > 10 | > 10
